pEC50, pKi: −log10 of the molar value. ≈ marks a conversion by molar mass, not a printed value.

We go through five molecules from ChEMBL document CHEMBL1131121, “Inactivation of S-adenosyl-L-homocysteine hydrolase and antiviral activity with 5',5',6',6'-tetradehydro-6'-deoxy-6'-halohomoadenosine analogues (4'-haloacetylene analogues derived from adenosine)” (J Med Chem, 1998).

The subject of assay [1] is HeLa. Kind of assay: Minimum inhibitory concentration (MIC) required to elicit a microscopically visible alteration of cell morphology in HeLa cells. Format: functional. As to conditions: Homo sapiens.
For assay [2], the system named is Vero. In words: concentration required to inhibit Sindbis virus -induced cytopathicity by 50% in Vero cells. It is filed as functional, cell-based. The following applies: Chlorocebus sabaeus. The method, boiled down: (§1)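 Assay measured inhibition of virus-induced cytopathicity in confluent E6SM, HeLa or Vero monolayers. Cells were inoculated with 100 CCID50 of virus for 1 h adsorption, then unbound virus was removed. Cultures were incubated with serial compound concentrations (400, 200, 100 … µg/mL). Cytopathicity was scored once virus control cultures reached complete CPE, and the 50% effective concentration was derived.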

The target in assay [3] is T1, Adenosylhomocysteinase (Homo sapiens, UniProt P23526). Kind of assay: Inhibition of S-adenosyl-homocysteine hydrolase at 10 uM concentration was determined from enzyme activity remaining; values are per cent of control.
Target sequence in this assay (P23526 2-432 limits assumed): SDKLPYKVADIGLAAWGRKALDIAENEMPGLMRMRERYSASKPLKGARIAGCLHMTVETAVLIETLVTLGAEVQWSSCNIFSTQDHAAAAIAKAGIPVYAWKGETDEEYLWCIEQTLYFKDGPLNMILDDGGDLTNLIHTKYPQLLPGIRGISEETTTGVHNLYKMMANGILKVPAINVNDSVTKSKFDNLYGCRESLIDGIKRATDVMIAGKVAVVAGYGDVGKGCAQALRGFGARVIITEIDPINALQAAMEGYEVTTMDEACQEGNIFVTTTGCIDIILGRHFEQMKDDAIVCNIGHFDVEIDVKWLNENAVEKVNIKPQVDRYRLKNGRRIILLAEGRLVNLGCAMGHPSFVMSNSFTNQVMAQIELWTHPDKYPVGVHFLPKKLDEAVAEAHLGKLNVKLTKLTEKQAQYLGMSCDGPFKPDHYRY
Assay [4] relates to HeLa. Kind of assay: concentration required to inhibit VSV-induced cytopathicity by 50% in HeLa cells. It is filed as functional, cell-based. As to conditions: Homo sapiens. Summed up: as §1
Assay [5] addresses T1, Adenosylhomocysteinase. In words: (§2) Enzyme-mediated release of Adenine(Ade) from the compound. Summed up:
(§3)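 AdoHcy hydrolase (10 µM) was incubated with 100 µM compound in buffer A at 37 °C for 20 min. At each time point the reaction was stopped with 5 M HClO4 and adenine measured by HPLC. The peak identity was confirmed by co-injection with authentic adenine and by CI/NH3 mass spectrometry.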
Target sequence in this assay (P23526 2-432 limits assumed): as above

In assay [6] the test system is E6SM. In words: concentration required to inhibit HSV-1/TK (B2006) or VMW1837-induced cytopathicity by 50% in E6SM cells. The following applies: Homo sapiens. Format: functional, cell-based. Summed up:
as §1

The subject of assay [7] is E6SM. Kind of assay: concentration required to inhibit VSV-induced cytopathicity by 50% in E6SM cells. As to conditions: Homo sapiens. Format: functional, cell-based. The method, boiled down:
as §1

Assay [8] has as its system E6SM. In words: concentration required to inhibit HSV-2(G)-induced cytopathicity by 50% in E6SM cells. Format: functional, cell-based. The following applies: Homo sapiens. The method, boiled down: as §1
For assay [9], the system named is HeLa. Kind of assay: concentration required to inhibit RSV-induced cytopathicity by 50% in HeLa cells. It is filed as functional, cell-based. As to conditions: Homo sapiens. The method, boiled down: as §1
Assay [10] has as its target T1, Adenosylhomocysteinase. In words: (§4) Kinetic constant calculated from the pseudo-first-order rate constant(k app) for S-adenosyl-homocysteine hydrolase inactivation. The method, boiled down: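 For time-dependent inactivation, enzyme (25 nM) was incubated with various inhibitor concentrations in buffer A at 37 °C for 0–5 min, then residual synthetic-direction activity was assayed by HPLC. k_app was taken from the log(remaining activity) versus time plot. k2 and Ki were derived from k_app and [I] by the Kitz–Wilson method.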
Target sequence in this assay (P23526 2-432 limits assumed): as above

Assay [11] addresses T1, Adenosylhomocysteinase. Kind of assay: Inhibition of S-adenosyl-homocysteine hydrolase at 100 uM concentration was determined from enzyme activity remaining. As to conditions: values are per cent of control. The method, boiled down:
(§5)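 Recombinant human placental AdoHcy hydrolase was exposed to 100 µM inhibitor in buffer A (50 mM potassium phosphate, pH 7.2, 1 mM EDTA) at 37 °C for 20 min. Residual activity was measured in the synthetic direction with 1 mM Ado plus 5 mM Hcy for 5 min at 37 °C. The reaction was stopped with HClO4 and AdoHcy quantified by C18 reverse-phase HPLC.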
Target sequence in this assay (P23526 2-432 limits assumed): as above

The target of assay [12] is T1, Adenosylhomocysteinase. In words: Enzyme-mediated release of halide ions from the compound. It is filed as functional. Summed up:
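Enzyme (10 µM) was incubated with 100 µM compound in buffer A at 37 °C for 20 min and the filtrate collected through a 3000 Mr cutoff device. Cl⁻ and Br⁻ were measured by anion-exchange HPLC with conductivity detection (1.5 mM p-hydroxybenzoic acid/2% methanol, pH 8.5). I⁻ was measured by C18 ion-pair HPLC at 260 nm. All ions were quantified against standard curves.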
Target sequence in this assay (P23526 2-432 limits assumed): as above

Assay [13] has as its system Vero. Kind of assay: Minimum inhibitory concentration (MIC) required to elicit a microscopically visible alteration of cell morphology in Vero cells. As to conditions: Chlorocebus sabaeus. It is filed as functional.
For assay [14], the target named is T1, Adenosylhomocysteinase. Kind of assay: Inhibition of S-adenosyl-homocysteine hydrolase at 0.1 uM concentration was determined from enzyme activity remaining; values are per cent of control.
Target sequence in this assay (P23526 2-432 limits assumed): as above
Assay [15] has as its system E6SM. Kind of assay: Minimum inhibitory concentration (MIC) required to elicit a microscopically visible alteration of cell morphology in E6SM cells. It is filed as functional. As to conditions: Homo sapiens.
The test system of assay [16] is Vero. In words: concentration required to inhibit Coxsackie virus B4-induced cytopathicity by 50% in Vero cells. The following applies: Chlorocebus sabaeus. Format: functional, cell-based. The method, boiled down: as §1
In assay [17] the test system is HeLa. In words: concentration required to inhibit Coxsackie virus B4-induced cytopathicity by 50% in HeLa cells. As to conditions: Homo sapiens. Format: functional, cell-based. The method, boiled down: as §1
The target in assay [18] is T1, Adenosylhomocysteinase. The assay is described as §4. Summed up: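 Recombinant human placental AdoHcy hydrolase (25 nM) preincubated with 0–100 µM inhibitor in buffer A (50 mM potassium phosphate, pH 7.2, 1 mM EDTA) at 37 °C for 0–5 min. Residual activity then measured in the synthetic direction (Ado 1 mM, Hcy 5 mM, 37 °C, 5 min; AdoHcy by reverse-phase HPLC). k_app taken from log remaining activity vs time; k2 and Ki from Kitz–Wilson analysis.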
This is another data set of the same source.
Target sequence in this assay (P23526 whole entry): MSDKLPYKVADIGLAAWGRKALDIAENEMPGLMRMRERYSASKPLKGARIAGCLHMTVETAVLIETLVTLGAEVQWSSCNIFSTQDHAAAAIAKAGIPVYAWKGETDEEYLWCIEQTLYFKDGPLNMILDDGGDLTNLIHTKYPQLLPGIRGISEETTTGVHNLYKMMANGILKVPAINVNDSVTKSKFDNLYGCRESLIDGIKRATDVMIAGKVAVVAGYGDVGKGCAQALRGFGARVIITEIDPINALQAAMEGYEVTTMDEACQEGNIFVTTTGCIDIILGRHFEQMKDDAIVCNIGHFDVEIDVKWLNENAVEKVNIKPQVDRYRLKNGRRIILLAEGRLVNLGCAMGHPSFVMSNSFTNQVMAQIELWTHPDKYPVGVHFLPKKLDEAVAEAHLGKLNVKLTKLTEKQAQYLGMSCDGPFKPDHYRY

Assay [19] has as its target T1, Adenosylhomocysteinase. Kind of assay: Effect on the S-adenosyl-homocysteine hydrolase activity. It is filed as functional. Summed up:
as §5

Assay [20] addresses T1, Adenosylhomocysteinase. Kind of assay: Inhibition of S-adenosyl-homocysteine hydrolase at 01 uM concentration was determined from enzyme activity remaining. The method, boiled down: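 Recombinant human placental AdoHcy hydrolase (25 nM) was preincubated with 0–100 µM inhibitor in buffer A (50 mM potassium phosphate, pH 7.2, 1 mM EDTA) at 37 °C for 20 min. Remaining activity was assayed as AdoHcy formed from 1 mM Ado and 5 mM Hcy (5 min, 37 °C), then HClO4 quench and C18 HPLC. Results are given as % activity remaining.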

For assay [21], the system named is Vero. In words: concentration required to inhibit reovirus-1-induced cytopathicity by 50% in Vero cells. Format: functional, cell-based. The following applies: Chlorocebus sabaeus. Summed up:
as §1

In assay [22] the test system is Vero. Kind of assay: concentration required to inhibit Punta Toro virus-induced cytopathicity by 50% in Vero cells. It is filed as functional, cell-based. As to conditions: Chlorocebus sabaeus. Summed up: as §1
For assay [23], the target named is T1, Adenosylhomocysteinase. Kind of assay: NADH content of the enzyme (percentage of total coenzyme) from the compound. Format: functional. The method, boiled down: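 AdoHcy hydrolase (10 µM) in buffer A was incubated with 100 µM compound at 37 °C for 20 min. Conversion of enzyme-bound NAD⁺ to NADH was followed by UV absorbance at 340 nm and quantified against a standard curve. Values are given as % of total coenzyme.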

The subject of assay [24] is Vero. Kind of assay: concentration required to inhibit parainfluenza-3 virus-induced cytopathicity by 50% in Vero cells. It is filed as functional, cell-based. The following applies: Chlorocebus sabaeus. Summed up: as §1
In assay [25] the test system is E6SM. In words: concentration required to inhibit vaccinia virus-induced cytopathicity by 50% in E6SM cells. It is filed as functional, cell-based. As to conditions: Homo sapiens. Summed up: as §1
Assay [26] concerns E6SM. Kind of assay: concentration required to inhibit HSV-1(KOS)-induced cytopathicity by 50% in E6SM cells. The following applies: Homo sapiens. It is filed as functional, cell-based. The method, boiled down: as §1
For assay [27], the system named is Vero. Kind of assay: concentration required to inhibit reovirus-1 induced cytopathicity by 50% in Vero cells. Format: functional, cell-based. The following applies: Chlorocebus sabaeus. The method, boiled down: as §1
The target of assay [28] is T1, Adenosylhomocysteinase. The description is as §2. It is filed as functional. Summed up:
as §3

For assay [29], the target named is T1, Adenosylhomocysteinase. In words: Inhibition of S-adenosyl-homocysteine hydrolase at 100 uM concentration was determined from S-adenosylhomocysteine hydrolase activity remaining. As to conditions: values are per cent of control. The method, boiled down: as §5
In assay [30] the target is T1, Adenosylhomocysteinase. In words: Inhibition of S-adenosyl-homocysteine hydrolase at 1 uM concentration was determined from enzyme activity remaining; values are per cent of control.
The target in assay [31] is T1, Adenosylhomocysteinase. In words: Inhibition of S-adenosyl-homocysteine hydrolase at 100 uM concentration. Summed up: as §5

Consider `Nc1ncnc2c1ncn2C1O[C@H](C#CCl)[C@@H](O)[C@H]1O` (some centres not stated), for which the values for the MIC in [1], in [13] and in [15] were over 340 µM, over 140 µM and over 340 µM, respectively. Besides, the pEC50 in assay [2] was under 4.46; in assay [4] it was under 3.85; in [6], under 3.85; in assay [7], 4.15; in assay [8] it was under 3.85; in [9] it was under 3.85. Moreover, the pEC50 is under 4.46 in assay [16]; under 3.85 in [17]; under 4.46 in assay [21]; under 4.46 in [22]; under 4.46 in assay [24]; 3.85 in assay [25]. For the same molecule, the pEC50 in assay [26] was under 3.85. The residual activity came to 58.9% in [3], 55% in [11] and 89.3% in assay [14]. Also, the Release in [5] is 18%; in assay [12] it was 28%. The k2 in assay [10] is 0.48 min⁻¹. In assay [18], the pKi was 5.77. The molecule further showed an Activity in assay [19] of 47%. The inhibition in [20] turned out to be 64%. The Total coenzyme in assay [23] is 53%.

As to `NC1=NC(CCCO)N(CCCO)c2[nH]cnc21` (configuration not stated), the values for the MIC in [1] and in assay [13] were over 2000 µM and over 1600 µM, respectively. For the same molecule, the pEC50 was under 2.70 in assay [2]; 3.40 in assay [4]; 3.62 in assay [27]; under 2.70 in assay [16]; under 2.70 in assay [17]; under 2.70 in assay [22]. Moreover, the pEC50 in [24] is 2.92.

As to `NC(=O)c1ncn([C@@H]2O[C@H](CO)[C@@H](O)[C@H]2O)n1` [RIBAVIRIN], the MIC in assay [1], in assay [13] and in assay [15] was over 1600 µM throughout. In addition, the pEC50 in assay [2] was 4.19; in assay [4] it was 3.72; in assay [6], 3.89; in [7] it was 3.72; in assay [8], 3.02; in assay [16] it was under 2.80. In addition, the pEC50 was 3.49 in [17]; 4.19 in assay [21]; 4.19 in assay [22]; 4.19 in assay [24]; 3.72 in assay [25]; 3.02 in assay [26].

Regarding `Nc1ncnc2c1ncn2C1O[C@H](C#CBr)[C@@H](O)[C@H]1O` (some centres not stated), the Release in assay [28] is 28%; in assay [12], 70%. For the same molecule, the residual activity came to 56% in assay [29], 62.9% in assay [3], 73.2% in [30] and 91% in [14]. The values for the MIC in assay [1], in [13] and in [15] were over 300 µM, over 120 µM and over 300 µM, respectively. Moreover, the pEC50 in assay [2] was under 4.52; in [4] it was 4.35; in [6], under 3.92; in assay [7] it was 5.22; in [8] it was under 3.92; in [9] it was 3.68. For the same molecule, the pEC50 is under 4.52 in assay [16]; under 3.52 in assay [17]; 5.52 in assay [21]; under 4.52 in [22]; 5.22 in [24]; 5.22 in assay [25]. Further, the pEC50 in assay [26] was under 3.92. Further, the k2 in [10] is 0.49 min⁻¹. For the same molecule, in [18], the pKi was 5.42. For the same molecule, the Activity in assay [19] is 49%. Further, the Total coenzyme in [23] turned out to be 49%.

For `Nc1ncnc2c1ncn2C1O[C@H](C#CI)[C@@H](O)[C@H]1O` (some centres not stated), the Release in assay [28] turned out to be 5.7%; in [12], 0%. Moreover, the MIC is over 1040 µM in assay [1], over 180 µM in [13] and 26 µM (≈ 10.1 µg/mL) in assay [15]. Also, the pEC50 in assay [2] was under 3.98; in assay [4], 3.59; in assay [6] it was under 5.00; in [7] it was 7.10; in [8], under 5.00; in assay [9], under 3.59. Moreover, the pEC50 was under 3.98 in assay [16]; under 3.59 in assay [17]; under 6.11 in assay [21]; under 3.98 in assay [22]; 5.59 in [24]; 6.59 in assay [25]. For the same molecule, the pEC50 in assay [26] was under 5.00. Also, the figures for the residual activity in assay [3], in [30] and in [14] were 8.8%, 44.6% and 80%, respectively. Besides, in [10], the k2 is 0.095 min⁻¹. Moreover, the pKi in assay [18] is 5.96. The molecule also yielded an Activity in assay [19] of 1.4%. The same molecule registered a Total coenzyme in assay [23] of 96%. The molecule further gave an inhibition in assay [31] of under 2%.
